≈ marks a conversion by molar mass, not a printed value.
Assays:
Type in all cases: functional
NCI-H460 = experiment: Growth inhibition of human NCI-H460 cells measured after 48 hrs by sulforhodamine B assay; settings: NCI-H460, 48 h
How it was run: (§1)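 Cells were seeded in RPMI1640 with 5% fetal bovine serum and incubated 24 h before serial dilutions of sample were added. After 48 h exposure, cells were fixed with trichloroacetic acid and stained with sulforhodamine B, and optical density was read by plate reader.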

[1] = Growth inhibition of human KM20L2 cells measured after 48 hrs by sulforhodamine B assay; settings: KM-20L2, 48 h; how it was run: as §1
[2] = Growth inhibition of human BxPC3 cells measured after 48 hrs by sulforhodamine B assay; settings: BXPC-3, 48 h; how it was run: as §1
MCF7 = experiment: Growth inhibition of human MCF7 cells measured after 48 hrs by sulforhodamine B assay; settings: MCF7, 48 h; how it was run: as §1
[3] = Growth inhibition of human SF268 cells measured after 48 hrs by sulforhodamine B assay; settings: SF-268, 48 h; how it was run: as §1
[4] = Growth inhibition of human DU145 cells measured after 48 hrs by sulforhodamine B assay; settings: DU-145, 48 h; how it was run: as §1
P388 = experiment: Growth inhibition of mouse P388 cells measured after 48 hrs by sulforhodamine B assay; settings: P388, 48 h, read-out: ED50 (the source's name)

Compound | GI50 (NCI-H460) [µg/mL] | GI50 [1] [µg/mL] | GI50 [2] [µg/mL] | GI50 (MCF7) [µg/mL] | GI50 [3] [µg/mL] | GI50 [4] [µg/mL] | EC50 (P388) [µg/mL]
COc1cc(C2C3=C(COC3=O)N(C3CCCC3)c3cc4c(cc32)OCO4)cc(OC)c1OC (stereo unspecified) | 0.16 (≈ 0.344 µM) | 0.12 (≈ 0.258 µM) | 0.083 (≈ 0.178 µM) | 0.045 (≈ 0.0967 µM) | 0.062 (≈ 0.133 µM) | 0.27 (≈ 0.58 µM) | –
COc1ccc(C2C3=C(COC3=O)Nc3cc(OC)c(OC)c(OC)c32)cc1O (stereo unspecified) | 10.1 (≈ 25.3 µM) | – | 6.5 (≈ 16.3 µM) | 7 (≈ 17.5 µM) | 7.3 (≈ 18.3 µM) | > 10 | 0.78 (≈ 1.95 µM)
COc1cc(-c2c3c(nc4cc5c(cc24)OCO5)COC3=O)cc(OC)c1OC | 2.8 (≈ 7.08 µM) | 2.1 (≈ 5.31 µM) | 4.1 (≈ 10.4 µM) | 3.4 (≈ 8.6 µM) | 2.4 (≈ 6.07 µM) | 2.4 (≈ 6.07 µM) | 3.6 (≈ 9.11 µM)
COc1cc(C2C3=C(COC3=O)N(C3CCC3)c3cc4c(cc32)OCO4)cc(OC)c1OC (stereo unspecified) | 0.028 (≈ 0.062 µM) | 0.032 (≈ 0.0709 µM) | 0.04 (≈ 0.0886 µM) | 0.026 (≈ 0.0576 µM) | 0.026 (≈ 0.0576 µM) | 0.047 (≈ 0.104 µM) | 0.24 (≈ 0.532 µM)
COc1cc(C2C3=C(COC3=O)Nc3cc4c(cc32)OCO4)cc(OC)c1O (stereo unspecified) | 0.027 (≈ 0.0704 µM) | 0.032 (≈ 0.0835 µM) | 0.028 (≈ 0.073 µM) | 0.025 (≈ 0.0652 µM) | 0.026 (≈ 0.0678 µM) | 0.033 (≈ 0.0861 µM) | 0.028 (≈ 0.073 µM)
COc1cc(C2C3=C(COC3=O)N(CCN(C)C)c3cc4c(cc32)OCO4)cc(OC)c1OC (stereo unspecified) | 1 (≈ 2.13 µM) | 0.51 (≈ 1.09 µM) | 0.43 (≈ 0.918 µM) | 0.29 (≈ 0.619 µM) | 0.46 (≈ 0.982 µM) | 2.5 (≈ 5.34 µM) | 0.18 (≈ 0.384 µM)
COc1cc(C2C3=C(COC3=O)N(CCc3ccc(Cl)cc3)c3cc4c(cc32)OCO4)cc(OC)c1OC (stereo unspecified) | 0.3 (≈ 0.56 µM) | 0.37 (≈ 0.69 µM) | 0.54 (≈ 1.01 µM) | 0.34 (≈ 0.634 µM) | 0.35 (≈ 0.653 µM) | 0.31 (≈ 0.578 µM) | 2.6 (≈ 4.85 µM)
COc1cc(C2C3=C(COC3=O)N(C)c3cc4c(cc32)OCO4)cc(OC)c1OC (stereo unspecified) | 0.032 (≈ 0.0778 µM) | 0.032 (≈ 0.0778 µM) | 0.049 (≈ 0.119 µM) | 0.034 (≈ 0.0826 µM) | 0.029 (≈ 0.0705 µM) | 0.026 (≈ 0.0632 µM) | 0.027 (≈ 0.0656 µM)
COc1cc(C2C3=C(COC3=O)N(C3CCCC3)c3cc4c(cc32)OCO4)cc(OC)c1O (stereo unspecified) | 0.33 (≈ 0.731 µM) | 2.1 (≈ 4.65 µM) | 0.53 (≈ 1.17 µM) | 0.32 (≈ 0.709 µM) | 0.39 (≈ 0.864 µM) | 0.41 (≈ 0.908 µM) | –
COc1cc(C2C3=C(COC3=O)N(CCc3ccc(F)cc3)c3cc4c(cc32)OCO4)cc(OC)c1OC (stereo unspecified) | 2.3 (≈ 4.43 µM) | 2.4 (≈ 4.62 µM) | 0.9 (≈ 1.73 µM) | 0.42 (≈ 0.808 µM) | 0.52 (≈ 1 µM) | 2.5 (≈ 4.81 µM) | 3.3 (≈ 6.35 µM)
COc1cc([C@@H]2c3cc4c(cc3C[C@H]3COC(=O)[C@@H]32)OCO4)cc(OC)c1OC [DESOXYPODOPHYLLOTOXIN] | 0.0018 (≈ 0.00452 µM) | 0.0014 (≈ 0.00351 µM) | 0.00044 (≈ 0.0011 µM) | 0.0027 (≈ 0.00678 µM) | 0.00056 (≈ 0.00141 µM) | 0.0017 (≈ 0.00427 µM) | 0.029 (≈ 0.0728 µM)
COc1cc([C@@H]2c3cc4c(cc3[C@H](O)[C@H]3COC(=O)[C@H]23)OCO4)cc(OC)c1OC [PODOFILOX] | – | – | – | – | – | – | 0.0043 (≈ 0.0104 µM)
COc1cc(C2C3=C(COC3=O)N(CCO)c3cc4c(cc32)OCO4)cc(OC)c1OC (stereo unspecified) | 0.58 (≈ 1.31 µM) | 0.52 (≈ 1.18 µM) | 0.6 (≈ 1.36 µM) | 0.37 (≈ 0.838 µM) | 0.41 (≈ 0.929 µM) | 1.3 (≈ 2.94 µM) | 2 (≈ 4.53 µM)
COc1cc(C2C3=C(COC3=O)N(CCc3ccccn3)c3cc4c(cc32)OCO4)cc(OC)c1OC (stereo unspecified) | 0.34 (≈ 0.677 µM) | 0.29 (≈ 0.577 µM) | 0.38 (≈ 0.756 µM) | 0.32 (≈ 0.637 µM) | 0.33 (≈ 0.657 µM) | 0.42 (≈ 0.836 µM) | 2.5 (≈ 4.97 µM)
COc1cc(C2C3=C(COC3=O)N(CCN3CCOCC3)c3cc4c(cc32)OCO4)cc(OC)c1OC (stereo unspecified) | 3 (≈ 5.88 µM) | 2.5 (≈ 4.9 µM) | 3.5 (≈ 6.86 µM) | 0.89 (≈ 1.74 µM) | 2.6 (≈ 5.09 µM) | 2 (≈ 3.92 µM) | 2.6 (≈ 5.09 µM)

— ChEMBL document CHEMBL3808349, “Antineoplastic Agents. 585. Isolation of Bridelia ferruginea Anticancer Podophyllotoxins and Synthesis of 4-Aza-podophyllotoxin Structural Modifications” (2016)
